Data published in ChEMBL document CHEMBL4007505 (J Med Chem, 2017).
pEC50, pIC50, pKi: −log10 of the molar value. The source made the active and inactive calls.

Columns and labels:
Mus musculus = experiment: Antiallodynic activity in mouse chronic constriction injury model of neuropathic pain assessed as time duration of action for increasing in paw withdrawal threshold at 3 umol/kg, po administered on day 7 post injury; format: functional
[1] = molecular target: Alpha-2A adrenergic receptor (Homo sapiens, UniProt P08913); experiment: Displacement of [3H]Rauwolscine from human adrenergic alpha2A receptor
[2] = molecular target: T1, Sodium-dependent dopamine transporter (Homo sapiens, UniProt Q01959); experiment: Inhibition of [3H]WIN35,428 binding to recombinant human DAT expressed in HEK293 cell membranes at 10 uM pre-incubated for 10 mins before radioligand addition and measured 90 mins after radioligand addition by micro beta scintillation counting analysis relative to control
Adenosine receptor A3 [3] = molecular target: T2, Adenosine receptor A3 (Homo sapiens, UniProt P0DMS8); experiment: Displacement of [125I]N6-(4-amino-3-iodobenzyl)adenosine-5'-N-methyluronamide from human A3AR expressed in HEK293T cells pre-incubated for 10 mins before radioligand addition and measured 90 mins after radioligand addition by micro beta scintillation counting analysis relative to control; format: cell-based, HEK-293T
T2 sequence (P0DMS8 whole entry): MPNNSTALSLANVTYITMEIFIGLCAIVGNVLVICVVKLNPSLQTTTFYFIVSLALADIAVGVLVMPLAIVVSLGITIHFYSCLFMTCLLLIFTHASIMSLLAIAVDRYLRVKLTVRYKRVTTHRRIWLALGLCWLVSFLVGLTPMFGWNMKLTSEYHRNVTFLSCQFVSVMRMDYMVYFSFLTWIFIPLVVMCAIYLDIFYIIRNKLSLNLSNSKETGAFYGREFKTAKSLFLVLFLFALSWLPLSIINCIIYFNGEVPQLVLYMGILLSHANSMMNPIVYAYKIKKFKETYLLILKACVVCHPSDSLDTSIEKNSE

[4] = molecular target: T3, Alpha-2C adrenergic receptor (Homo sapiens, UniProt P18825); experiment: Displacement of [3H]Rauwolscine from human adrenergic alpha2C receptor
T3 sequence (P18825 whole entry): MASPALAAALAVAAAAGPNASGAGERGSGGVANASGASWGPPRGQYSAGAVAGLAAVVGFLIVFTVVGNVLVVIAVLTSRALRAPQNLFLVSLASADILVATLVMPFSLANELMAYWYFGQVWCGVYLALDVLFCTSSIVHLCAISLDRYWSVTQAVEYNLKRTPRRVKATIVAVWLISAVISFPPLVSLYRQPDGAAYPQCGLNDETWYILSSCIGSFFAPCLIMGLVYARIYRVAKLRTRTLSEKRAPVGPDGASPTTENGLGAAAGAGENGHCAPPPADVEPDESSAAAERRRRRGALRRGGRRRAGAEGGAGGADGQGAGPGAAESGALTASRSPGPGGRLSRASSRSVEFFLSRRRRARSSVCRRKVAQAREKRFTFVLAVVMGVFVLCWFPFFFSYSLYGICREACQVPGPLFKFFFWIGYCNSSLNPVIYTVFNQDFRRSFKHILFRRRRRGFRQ

[5] = molecular target: T1, Sodium-dependent dopamine transporter; experiment: Enhancing of [3H]WIN35,428 binding to recombinant human DAT expressed in HEK293 cell membranes at 10 uM pre-incubated for 10 mins before radioligand addition and measured 90 mins after radioligand addition by micro beta scintillation counting analysis relative to control
[6] = molecular target: T4, Alpha-1A adrenergic receptor (Homo sapiens, UniProt P35348); experiment: Displacement of [3H]Prazosin from human adrenergic alpha1A receptor
T4 sequence (P35348 whole entry): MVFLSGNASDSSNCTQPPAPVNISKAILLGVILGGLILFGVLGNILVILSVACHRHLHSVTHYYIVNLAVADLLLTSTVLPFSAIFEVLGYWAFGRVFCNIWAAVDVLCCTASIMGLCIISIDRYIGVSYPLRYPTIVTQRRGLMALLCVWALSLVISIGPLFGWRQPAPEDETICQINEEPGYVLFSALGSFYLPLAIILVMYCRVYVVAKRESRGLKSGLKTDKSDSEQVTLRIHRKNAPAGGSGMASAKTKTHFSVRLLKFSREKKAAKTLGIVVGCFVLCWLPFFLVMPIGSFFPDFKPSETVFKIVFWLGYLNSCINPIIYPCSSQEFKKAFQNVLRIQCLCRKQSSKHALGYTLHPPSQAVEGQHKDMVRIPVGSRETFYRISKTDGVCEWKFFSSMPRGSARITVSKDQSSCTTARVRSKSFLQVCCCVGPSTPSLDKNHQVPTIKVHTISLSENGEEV

[7] = molecular target: T5, Sodium-dependent noradrenaline transporter (Homo sapiens, UniProt P23975); experiment: Inhibition of [3H]nisoxetine binding to recombinant human NET expressed in HEK293 cell membranes preincubated for 10 mins followed by radioligand addition measured after 90 mins by micro beta scintillation counting analysis
[8] = molecular target: T6, Alpha-1D adrenergic receptor (Homo sapiens, UniProt P25100); experiment: Displacement of [3H]Prazosin from human adrenergic alpha1D receptor
T6 sequence (P25100 whole entry): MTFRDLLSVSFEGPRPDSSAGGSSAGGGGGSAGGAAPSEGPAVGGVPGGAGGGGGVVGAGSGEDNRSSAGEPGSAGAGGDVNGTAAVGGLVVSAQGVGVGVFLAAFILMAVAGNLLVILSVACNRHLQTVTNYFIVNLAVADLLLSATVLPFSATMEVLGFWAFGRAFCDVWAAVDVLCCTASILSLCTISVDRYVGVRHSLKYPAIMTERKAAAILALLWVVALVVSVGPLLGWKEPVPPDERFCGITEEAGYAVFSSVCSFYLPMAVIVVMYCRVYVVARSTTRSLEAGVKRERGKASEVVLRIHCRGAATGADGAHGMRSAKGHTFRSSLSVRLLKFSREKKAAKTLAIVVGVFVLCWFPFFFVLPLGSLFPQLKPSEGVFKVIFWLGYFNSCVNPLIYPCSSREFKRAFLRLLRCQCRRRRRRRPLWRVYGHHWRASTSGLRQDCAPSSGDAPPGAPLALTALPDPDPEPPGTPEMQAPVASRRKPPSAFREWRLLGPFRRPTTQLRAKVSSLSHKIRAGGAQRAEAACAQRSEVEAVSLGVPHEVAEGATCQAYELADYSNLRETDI

[9] = molecular target: T1, Sodium-dependent dopamine transporter; experiment: Enhancing of [3H]WIN35,428 binding to recombinant human DAT expressed in HEK293 cell membranes pre-incubated for 10 mins before radioligand addition and measured 90 mins after radioligand addition by micro beta scintillation counting analysis relative to control
[10] = molecular target: T7, Alpha-1B adrenergic receptor (Homo sapiens, UniProt P35368); experiment: Displacement of [3H]Prazosin from human adrenergic alpha1B receptor
T7 sequence (P35368 whole entry): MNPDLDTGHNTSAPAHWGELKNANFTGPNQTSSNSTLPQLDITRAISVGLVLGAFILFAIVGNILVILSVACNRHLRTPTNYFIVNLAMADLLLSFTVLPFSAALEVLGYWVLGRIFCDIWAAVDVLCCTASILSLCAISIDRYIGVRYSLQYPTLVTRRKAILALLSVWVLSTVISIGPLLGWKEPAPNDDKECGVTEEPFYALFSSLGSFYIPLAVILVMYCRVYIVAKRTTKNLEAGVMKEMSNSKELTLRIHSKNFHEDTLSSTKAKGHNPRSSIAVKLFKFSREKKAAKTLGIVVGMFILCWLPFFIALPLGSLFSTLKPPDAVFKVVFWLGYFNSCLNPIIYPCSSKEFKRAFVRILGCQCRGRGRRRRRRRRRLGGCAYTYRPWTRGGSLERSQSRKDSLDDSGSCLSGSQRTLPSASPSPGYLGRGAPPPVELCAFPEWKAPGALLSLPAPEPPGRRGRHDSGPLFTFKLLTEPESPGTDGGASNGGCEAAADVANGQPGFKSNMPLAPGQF

[11] = molecular target: Alpha-2B adrenergic receptor (Homo sapiens, UniProt P18089); experiment: Displacement of [3H]Rauwolscine from human adrenergic alpha2B receptor
Adenosine receptor A3 [12] = molecular target: T8, Adenosine receptor A3 (Mus musculus, UniProt Q61618); experiment: Displacement of [125I]N6-(4-amino-3-iodobenzyl)adenosine-5'-N-methyluronamide from mouse A3AR expressed in HEK293T cells pre-incubated for 10 mins before radioligand addition and measured 90 mins after radioligand addition by micro beta scintillation counting analysis relative to control; format: cell-based
T8 sequence (Q61618 whole entry): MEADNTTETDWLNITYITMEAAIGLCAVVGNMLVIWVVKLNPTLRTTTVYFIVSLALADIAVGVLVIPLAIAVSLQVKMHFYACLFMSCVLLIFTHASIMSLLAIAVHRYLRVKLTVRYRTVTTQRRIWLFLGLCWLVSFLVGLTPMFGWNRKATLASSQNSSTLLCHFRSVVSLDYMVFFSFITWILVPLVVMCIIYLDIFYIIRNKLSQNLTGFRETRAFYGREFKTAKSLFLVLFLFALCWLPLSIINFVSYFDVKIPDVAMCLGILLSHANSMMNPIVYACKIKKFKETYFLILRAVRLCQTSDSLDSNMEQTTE

[13] = molecular target: Sigma intracellular receptor 2 (Rattus norvegicus, UniProt Q5U3Y7); experiment: Displacement of [3H]DTG from rat sigma 2 receptor
[14] = molecular target: T9, Adenosine receptor A3 (Mus musculus) (UniProt Q61618); experiment: Displacement of [125I]N6-(4-amino-3-iodobenzyl)adenosine-5'-N-methyluronamide from mouse A3AR expressed in HEK293T cells at 10 uM pre-incubated for 10 mins before radioligand addition and measured 90 mins after radioligand addition by micro beta scintillation counting analysis relative to control; format: cell-based
T9 sequence (whole entry): T8 sequence (Q61618 whole entry)

[15] = molecular target: T1, Sodium-dependent dopamine transporter; experiment: Enhancing of [3H]mazindol binding to recombinant human DAT expressed in HEK293 cell membranes preincubated for 10 mins followed by radioligand addition measured after 90 mins by micro beta scintillation counting analysis; conditions: hek293
Outline: (§1)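 Membranes of HEK-293 cells stably expressing hDAT, hNET or hSERT. […] Compound preincubated 10 min at room temperature, then [125I]23 (40-80 pM final) or [3H]26 (1-3 nM for DAT and NET, 10-13 nM for SERT) added. Incubated 90 min at room temperature in the dark, then filtered. EC50 or Ki; mean ± SEM.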

[16] = molecular target: T1, Sodium-dependent dopamine transporter; experiment: Enhancing of [125I]RTI-55 binding to recombinant human DAT expressed in HEK293 cell membranes preincubated for 10 mins followed by radioligand addition measured after 90 mins by micro beta scintillation counting analysis; conditions: hek293; outline: as §1
[17] = molecular target: T10, Sodium-dependent dopamine transporter (Mus musculus, UniProt Q61327); experiment: Inhibition of [125I]RTI-55 binding to mouse DAT expressed in HEK293 cells preincubated for 10 mins followed by radioligand addition measured after 90 mins by micro beta scintillation counting analysis; format: cell-based
[18] = molecular target: Sodium-dependent serotonin transporter (Homo sapiens, UniProt P31645); experiment: Enhancing of [125I]RTI-55 binding to recombinant human SERT expressed in HEK293 cell membranes preincubated for 10 mins followed by radioligand addition measured after 90 mins by micro beta scintillation counting analysis; conditions: hek293
[19] = molecular target: T10, Sodium-dependent dopamine transporter; experiment: Inhibition of mouse DAT expressed in HEK293 cells assessed as reduction in [3H]-DA uptake; format: cell-based
[20] = molecular target: T5, Sodium-dependent noradrenaline transporter; experiment: Inhibition of [125I]RTI-55 binding to recombinant human NET expressed in HEK293 cell membranes preincubated for 10 mins followed by radioligand addition measured after 90 mins by micro beta scintillation counting analysis
[21] = molecular target: T5, Sodium-dependent noradrenaline transporter; experiment: Inhibition of recombinant human NET expressed in HEK293 […] assessed as reduction in [3H]-norepinephrine uptake incubated for 22 mins by micro beta scintillation counting analysis
[22] = molecular target: T5, Sodium-dependent noradrenaline transporter; experiment: Inhibition of [3H]mazindol binding to recombinant human NET expressed in HEK293 cell membranes preincubated for 10 mins followed by radioligand addition measured after 90 mins by micro beta scintillation counting analysis
[23] = molecular target: T5, Sodium-dependent noradrenaline transporter; experiment: Enhancing of [125I]RTI-55 binding to recombinant human NET expressed in HEK293 cell membranes preincubated for 10 mins followed by radioligand addition measured after 90 mins by micro beta scintillation counting analysis; conditions: hek293
[24] = molecular target: T5, Sodium-dependent noradrenaline transporter; experiment: Enhancing of [3H]mazindol binding to recombinant human NET expressed in HEK293 cell membranes preincubated for 10 mins followed by radioligand addition measured after 90 mins by micro beta scintillation counting analysis
[25] = molecular target: T1, Sodium-dependent dopamine transporter; experiment: Inhibition of [3H]mazindol binding to recombinant human DAT expressed in HEK293 cell membranes preincubated for 10 mins followed by radioligand addition measured after 90 mins by micro beta scintillation counting analysis

T1 sequence (Q01959 whole entry): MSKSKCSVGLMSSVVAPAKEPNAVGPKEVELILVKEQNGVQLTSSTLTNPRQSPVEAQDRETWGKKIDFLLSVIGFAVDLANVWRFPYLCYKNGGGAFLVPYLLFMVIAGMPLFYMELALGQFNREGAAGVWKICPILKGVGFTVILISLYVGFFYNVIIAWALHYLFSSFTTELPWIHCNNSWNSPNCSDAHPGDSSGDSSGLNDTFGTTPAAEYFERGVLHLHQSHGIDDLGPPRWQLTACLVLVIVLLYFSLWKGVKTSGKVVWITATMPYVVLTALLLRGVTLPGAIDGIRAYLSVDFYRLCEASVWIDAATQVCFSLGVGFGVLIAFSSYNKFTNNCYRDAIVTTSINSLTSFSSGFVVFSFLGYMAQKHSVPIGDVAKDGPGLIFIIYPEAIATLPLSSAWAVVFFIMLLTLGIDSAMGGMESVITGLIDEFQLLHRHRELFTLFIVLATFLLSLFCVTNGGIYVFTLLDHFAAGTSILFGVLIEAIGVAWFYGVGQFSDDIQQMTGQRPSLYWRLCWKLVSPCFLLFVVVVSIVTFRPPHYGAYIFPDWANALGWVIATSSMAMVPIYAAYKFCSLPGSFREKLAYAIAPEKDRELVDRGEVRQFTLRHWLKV
T5 sequence (P23975 whole entry): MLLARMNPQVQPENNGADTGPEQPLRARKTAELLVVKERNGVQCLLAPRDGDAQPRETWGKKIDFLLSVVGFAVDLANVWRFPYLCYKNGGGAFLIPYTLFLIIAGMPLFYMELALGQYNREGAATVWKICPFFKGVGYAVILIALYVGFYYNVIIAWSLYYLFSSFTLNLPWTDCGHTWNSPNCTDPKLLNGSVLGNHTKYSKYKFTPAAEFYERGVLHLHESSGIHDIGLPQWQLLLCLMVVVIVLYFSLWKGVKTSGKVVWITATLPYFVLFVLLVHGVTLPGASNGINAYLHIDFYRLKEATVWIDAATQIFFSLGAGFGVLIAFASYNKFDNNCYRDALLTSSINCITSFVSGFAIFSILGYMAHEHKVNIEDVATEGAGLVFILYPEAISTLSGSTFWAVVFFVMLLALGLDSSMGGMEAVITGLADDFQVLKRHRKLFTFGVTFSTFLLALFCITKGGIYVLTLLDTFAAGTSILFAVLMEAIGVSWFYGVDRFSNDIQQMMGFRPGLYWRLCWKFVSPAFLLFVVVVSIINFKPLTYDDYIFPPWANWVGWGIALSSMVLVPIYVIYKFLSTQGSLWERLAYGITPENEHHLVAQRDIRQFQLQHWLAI
T10 sequence (Q61327 whole entry): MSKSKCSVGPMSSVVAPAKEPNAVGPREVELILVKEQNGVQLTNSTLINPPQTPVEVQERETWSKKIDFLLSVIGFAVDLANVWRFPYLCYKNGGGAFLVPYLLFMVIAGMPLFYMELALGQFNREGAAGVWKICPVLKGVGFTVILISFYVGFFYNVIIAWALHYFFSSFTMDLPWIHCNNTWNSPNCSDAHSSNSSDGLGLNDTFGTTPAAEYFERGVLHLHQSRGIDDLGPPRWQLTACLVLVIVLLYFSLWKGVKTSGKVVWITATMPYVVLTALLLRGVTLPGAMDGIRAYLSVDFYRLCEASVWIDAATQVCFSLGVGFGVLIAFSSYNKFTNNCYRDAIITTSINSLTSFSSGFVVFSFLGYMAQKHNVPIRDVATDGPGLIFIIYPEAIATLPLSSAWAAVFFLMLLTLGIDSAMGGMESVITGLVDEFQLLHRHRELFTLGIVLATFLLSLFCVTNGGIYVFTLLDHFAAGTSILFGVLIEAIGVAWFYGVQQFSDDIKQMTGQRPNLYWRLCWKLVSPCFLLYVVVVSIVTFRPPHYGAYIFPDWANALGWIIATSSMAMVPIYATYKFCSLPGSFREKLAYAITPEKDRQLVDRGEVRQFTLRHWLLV
Sodium-dependent serotonin transporter, sequence (P31645 whole entry): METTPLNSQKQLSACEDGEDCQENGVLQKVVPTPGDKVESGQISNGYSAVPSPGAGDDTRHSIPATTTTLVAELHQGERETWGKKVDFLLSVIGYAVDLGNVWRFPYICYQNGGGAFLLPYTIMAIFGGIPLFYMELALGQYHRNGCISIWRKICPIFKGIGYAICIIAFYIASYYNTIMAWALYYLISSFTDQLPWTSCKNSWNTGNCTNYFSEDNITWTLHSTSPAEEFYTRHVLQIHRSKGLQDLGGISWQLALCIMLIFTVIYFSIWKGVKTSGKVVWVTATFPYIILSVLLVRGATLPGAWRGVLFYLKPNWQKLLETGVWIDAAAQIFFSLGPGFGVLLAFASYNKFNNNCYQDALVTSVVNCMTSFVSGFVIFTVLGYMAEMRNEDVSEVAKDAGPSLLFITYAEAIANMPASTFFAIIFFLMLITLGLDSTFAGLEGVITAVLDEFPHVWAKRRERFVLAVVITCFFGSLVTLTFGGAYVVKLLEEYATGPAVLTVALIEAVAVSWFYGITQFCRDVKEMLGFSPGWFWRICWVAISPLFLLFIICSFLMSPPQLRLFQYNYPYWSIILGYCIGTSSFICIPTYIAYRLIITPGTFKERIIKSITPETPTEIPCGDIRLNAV
Alpha-2A adrenergic receptor, sequence (P08913 whole entry): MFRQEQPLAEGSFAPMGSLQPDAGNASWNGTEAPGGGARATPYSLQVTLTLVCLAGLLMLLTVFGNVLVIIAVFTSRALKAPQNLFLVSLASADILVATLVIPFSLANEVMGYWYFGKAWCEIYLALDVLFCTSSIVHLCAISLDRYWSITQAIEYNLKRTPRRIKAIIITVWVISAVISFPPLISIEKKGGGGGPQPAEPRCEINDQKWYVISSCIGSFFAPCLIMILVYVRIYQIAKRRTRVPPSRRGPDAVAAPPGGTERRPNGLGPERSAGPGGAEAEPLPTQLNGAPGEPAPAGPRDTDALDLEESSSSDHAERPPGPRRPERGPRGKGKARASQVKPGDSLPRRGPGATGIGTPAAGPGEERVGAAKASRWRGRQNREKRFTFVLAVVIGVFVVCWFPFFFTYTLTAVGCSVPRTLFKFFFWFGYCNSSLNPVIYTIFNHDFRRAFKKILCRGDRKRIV
Sigma intracellular receptor 2, sequence (Q5U3Y7 whole entry): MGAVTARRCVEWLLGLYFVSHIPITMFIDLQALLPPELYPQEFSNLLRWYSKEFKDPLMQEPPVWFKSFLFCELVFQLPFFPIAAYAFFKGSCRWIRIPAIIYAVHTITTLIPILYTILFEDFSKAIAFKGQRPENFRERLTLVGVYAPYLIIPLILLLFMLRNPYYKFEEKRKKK
Alpha-2B adrenergic receptor, sequence (P18089 whole entry): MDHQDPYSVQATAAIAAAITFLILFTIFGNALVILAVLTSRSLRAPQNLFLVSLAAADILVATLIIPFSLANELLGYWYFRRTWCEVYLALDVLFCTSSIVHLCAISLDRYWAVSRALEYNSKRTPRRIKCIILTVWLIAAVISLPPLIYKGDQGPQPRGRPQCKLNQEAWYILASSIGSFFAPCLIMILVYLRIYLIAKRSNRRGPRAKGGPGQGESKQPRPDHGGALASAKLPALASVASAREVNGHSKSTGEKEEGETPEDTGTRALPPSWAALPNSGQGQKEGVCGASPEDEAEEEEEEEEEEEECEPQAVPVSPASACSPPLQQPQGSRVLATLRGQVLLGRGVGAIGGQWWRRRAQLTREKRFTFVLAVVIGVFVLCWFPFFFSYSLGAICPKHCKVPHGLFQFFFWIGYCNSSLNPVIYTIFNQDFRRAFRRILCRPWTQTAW

Row | SMILES | Time (Mus musculus) [h] | pKi [1] | inhibition [2] | pKi (Adenosine receptor A3 [3]) | pKi [4] | Activity [5] | pKi [6] | pKi [8] | pKi [10] | EC50 [15] | EC50 [16] | EC50 [18] | EC50 [24] | further results
1 | CCCNc1nc(C#Cc2ccc(Cl)s2)nc2c1ncn2[C@@H]1O[C@H](C(=O)NC)[C@@H](O)[C@H]1O | >6 | 5.00 to 5.30 | inactive | 8.20 | < 5.00 | 84% | < 5.00 | < 5.00 | < 5.00 | – | – | – | – | pKi [7]: 5.51; pEC50 [9]: < 6.00; pKi [11]: 5.00 to 5.30; pKi (Adenosine receptor A3 [12]): 6.22
2 | CNc1nc(C#Cc2ccc(Cl)s2)nc2c1ncn2[C@H]1[C@H](O)[C@H](O)[C@]2(C(=O)OCCc3ccccc3)C[C@H]12 | – | – | – | 6.58 | – | inactive | – | – | – | – | – | – | – | pKi [13]: 5.23; inhibition [14]: 3%
3 | COC(=O)[C@H]1[C@@H](OC(=O)c2ccccc2)C[C@@H]2CC[C@H]1N2C [COCAINE] | – | – | – | – | – | – | – | – | – | Not Active | Not Active | Not Active | – | pKi [17]: 6.07; pIC50 [19]: 6.70
4 | OC1(c2ccc(Cl)cc2)c2ccccc2C2=NCCN21 (racemic) [MAZINDOL] | – | – | – | – | – | – | – | – | – | Not Active | Not Active | Not Active | Not Active | pKi [20]: 7.95; pIC50 [21]: 9.04; pKi [22]: 7.87; EC50 [23]: Not Active
5 | COC(=O)[C@H]1[C@@H](c2ccc([125I])cc2)CC2CC[C@H]1N2C | – | – | – | – | – | – | – | – | – | Not Active | – | – | Not Active | pKi [25]: 7.96
6 | CNC(=O)[C@H]1O[C@@H](n2cnc3c(NC)nc(C#Cc4ccc(Cl)s4)nc32)[C@H](O)[C@@H]1O | >6 | 5.00 to 5.30 | inactive | – | < 5.00 | 321% | < 5.00 | < 5.00 | < 5.00 | – | – | – | – | –
